Reference: ChEMBL document CHEMBL2146441, “2,6-Disubstituted imidazo[2,1-b][1,3,4]thiadiazoles: search for anticancer agents” (2012)

How the values were obtained:
Type in all cases: functional
[1] = tested on: NCI-H460; test: Cytotoxicity against human NCI-H460 cells assessed as cell growth at 10^-5 M after 48 hrs by SRB assay; conditions: NCI-H460, 48 h, read-out: Activity
[2] = tested on: NCI-H522; test: Cytotoxicity against human NCI-H522 cells assessed as cell growth at 10^-5 M after 48 hrs by SRB assay; conditions: NCI-H522, 48 h, read-out: Activity
[3] = tested on: SW-620; test: Cytotoxicity against human SW620 cells assessed as cell growth at 10^-5 M after 48 hrs by SRB assay; conditions: SW-620, 48 h, read-out: Activity
[4] = tested on: OVCAR-5; test: Cytotoxicity against human OVCAR5 cells assessed as cell growth at 10^-5 M after 48 hrs by SRB assay; conditions: OVCAR-5, 48 h, read-out: Activity
[5] = tested on: COLO; test: Cytotoxicity against human COLO […] cells assessed as cell growth at 10^-7 M after 48 hrs by SRB assay; conditions: read-out: Activity
Outline: (§1)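 NCI-60 screen: lines kept in RPMI 1640 with 5% FBS, seeded at 5000–40,000 cells/well by doubling time, preincubated 24 h at 37 °C in 5% CO2. Time-zero plates TCA-fixed at drug addition. DMSO stocks diluted in medium, 48 h exposure. Fixation in cold TCA (final 10% adherent, 16% suspension), 0.4% SRB stain, solubilised in 10 mM Tris base, A515. Percent growth computed against control and time-zero.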

[6] = tested on: HT-29; test: Cytotoxicity against human HT-29 cells assessed as cell growth at 10^-4 M after 48 hrs by SRB assay; conditions: HT-29, 48 h, read-out: Activity
Outline: (§2)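 NCI-60 five-dose screen. Cells were grown in RPMI 1640 with 5% FBS and seeded at 5000–40,000 cells/well according to doubling time. They were pre-incubated 24 h at 37 °C in 5% CO₂, and time-zero (Tz) plates were TCA-fixed at drug addition. Five 10-fold dilutions of DMSO stock were applied for 48 h. Read-out was SRB staining, 515 nm absorbance, with percent growth calculated versus Tz and untreated control.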

[7] = tested on: RXF 393; test: Cytotoxicity against human RXF393 cells assessed as cell growth at 10^-4 M after 48 hrs by SRB assay; conditions: RXF 393, 48 h, read-out: Activity
[8] = tested on: MCF7; test: Cytotoxicity against human MCF7 cells assessed as cell growth at 10^-4 M after 48 hrs by SRB assay; conditions: MCF7, 48 h, read-out: Activity
[9] = tested on: 786-0; test: Cytotoxicity against human 786-0 cells assessed as cell growth at 10^-7 M after 48 hrs by SRB assay; conditions: 786-0, 48 h, read-out: Activity; outline: as §1
[10] = tested on: RXF 393; test: Cytotoxicity against human RXF393 cells assessed as cell growth at 10^-7 M after 48 hrs by SRB assay; conditions: RXF 393, 48 h, read-out: Activity
[11] = tested on: TK-10; test: Cytotoxicity against human TK10 cells assessed as cell growth at 10^-7 M after 48 hrs by SRB assay; conditions: TK-10, 48 h, read-out: Activity
[12] = tested on: HOP-92; test: Cytotoxicity against human HOP92 cells assessed as cell growth at 10^-8 M after 48 hrs by SRB assay; conditions: HOP-92, 48 h, read-out: Activity; outline: as §2
[13] = tested on: NCI-H322M; test: Cytotoxicity against human NCI-H322M cells assessed as cell growth at 10^-8 M after 48 hrs by SRB assay; conditions: read-out: Activity
[14] = tested on: SF-295; test: Cytotoxicity against human SF295 cells assessed as cell growth at 10^-8 M after 48 hrs by SRB assay; conditions: SF-295, 48 h, read-out: Activity
[15] = tested on: SK-MEL-2; test: Cytotoxicity against human SK-MEL-2 cells assessed as cell growth at 10^-8 M after 48 hrs by SRB assay; conditions: SK-MEL-2, 48 h, read-out: Activity
[16] = tested on: OVCAR-5; test: Cytotoxicity against human OVCAR5 cells assessed as cell growth at 10^-8 M after 48 hrs by SRB assay; conditions: OVCAR-5, 48 h, read-out: Activity
[17] = tested on: RXF 393; test: Cytotoxicity against human RXF393 cells assessed as cell growth at 10^-8 M after 48 hrs by SRB assay; conditions: RXF 393, 48 h, read-out: Activity
[18] = tested on: TK-10; test: Cytotoxicity against human TK10 cells assessed as cell growth at 10^-8 M after 48 hrs by SRB assay; conditions: TK-10, 48 h, read-out: Activity
[19] = tested on: MDA-MB-231; test: Cytotoxicity against human MDA-MB-231 cells assessed as cell growth at 10^-8 M after 48 hrs by SRB assay; conditions: MDA-MB-231, 48 h, read-out: Activity
[20] = tested on: NCI-H322M; test: Cytotoxicity against human NCI-H322M cells assessed as cell growth at 10^-6 M after 48 hrs by SRB assay; conditions: read-out: Activity
[21] = tested on: SF-539; test: Cytotoxicity against human SF539 cells assessed as cell growth at 10^-6 M after 48 hrs by SRB assay; conditions: SF-539, 48 h, read-out: Activity
[22] = tested on: U-251; test: Cytotoxicity against human U251 cells assessed as cell growth at 10^-6 M after 48 hrs by SRB assay; conditions: U-251, 48 h, read-out: Activity
[23] = tested on: M14; test: Cytotoxicity against human M14 cells assessed as cell growth at 10^-6 M after 48 hrs by SRB assay; conditions: M14, 48 h, read-out: Activity
[24] = tested on: IGROV-1; test: Cytotoxicity against human IGROV1 cells assessed as cell growth at 10^-6 M after 48 hrs by SRB assay; conditions: IGROV-1, 48 h, read-out: Activity; outline: as §2
[25] = tested on: SK-OV-3; test: Cytotoxicity against human SKOV3 cells assessed as cell growth at 10^-6 M after 48 hrs by SRB assay; conditions: SK-OV-3, 48 h, read-out: Activity
[26] = tested on: A498; test: Cytotoxicity against human A498 cells assessed as cell growth at 10^-6 M after 48 hrs by SRB assay; conditions: A498, 48 h, read-out: Activity; outline: as §1
[27] = tested on: PC-3; test: Cytotoxicity against human PC3 cells assessed as cell growth at 10^-6 M after 48 hrs by SRB assay; conditions: PC-3, 48 h, read-out: Activity
[28] = tested on: A549; test: Growth inhibition of human A549 cells after 48 hrs by SRB assay; conditions: A549, 48 h; for CC50: read-out: LC50 (the source's name)
Outline: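 Same 48 h NCI-60 five-dose SRB protocol. Adherent lines were fixed with cold TCA at 10% final; suspension lines such as CCRF-CEM were fixed with 16% final TCA. Stain was 0.4% SRB in 1% acetic acid for 10 min, solubilized in 10 mM Tris base and read at 515 nm. GI50 came from log concentration–growth curves, solving [(Ti−Tz)/(C−Tz)]×100 = 50.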

[29] = tested on: MCF7; test: Cytotoxicity against human MCF7 cells assessed as cell growth at 10^-6 M after 48 hrs by SRB assay; conditions: MCF7, 48 h, read-out: Activity
[30] = tested on: MDA-MB-231; test: Cytotoxicity against human MDA-MB-231 cells assessed as cell growth at 10^-6 M after 48 hrs by SRB assay; conditions: MDA-MB-231, 48 h, read-out: Activity

| Structure (SMILES) | growth at 10 µM [1] [%] | growth at 10 µM [2] [%] | growth at 10 µM [3] [%] | growth at 10 µM [4] [%] | growth at 0.1 µM [5] [%] | growth at 100 µM [6] [%] | growth at 100 µM [7] [%] | growth at 100 µM [8] [%] | growth at 0.1 µM [9] [%] | growth at 0.1 µM [10] [%] | growth at 0.1 µM [11] [%] | growth at 0.01 µM [12] [%] | growth at 0.01 µM [13] [%] | growth at 0.01 µM [14] [%] | growth at 0.01 µM [15] [%] | growth at 0.01 µM [16] [%] | growth at 0.01 µM [17] [%] | growth at 0.01 µM [18] [%] | growth at 0.01 µM [19] [%] | growth at 1 µM [20] [%] | further results |
| --- | --- | --- | --- | --- | --- | --- | --- | --- | --- | --- | --- | --- | --- | --- | --- | --- | --- | --- | --- | --- | --- |
| COc1ccc(-c2nn3cc(-c4cccc(N)c4)nc3s2)cc1 | 26 | 13 | 40 | 47 | 101 | -48 | -90 | -47 | 105 | 85 | 135 | 71 | 100 | 95 | 93 | 103 | 90 | 125 | 85 | 86 | growth at 1 µM [21]: 91%; growth at 1 µM [22]: 95%; growth at 1 µM [23]: 94%; growth at 1 µM [24]: 72%; growth at 1 µM [25]: 87%; growth at 1 µM [26]: 53%; growth at 1 µM [27]: 53%; GI50 [28]: 5.84 µM; TGI [28]: 27.5 µM; CC50 [28]: > 100 µM; growth at 1 µM [29]: 65%; growth at 1 µM [30]: 61% |
| COc1ccc(-c2nn3cc(-c4ccc(O)cc4O)nc3s2)cc1 | -6 | 1 | 26 | 20 | 106 | -20 | -63 | -7 | 99 | 104 | 105 | 73 | 89 | 95 | 93 | 92 | 99 | 92 | 99 | 77 | growth at 1 µM [21]: 97%; growth at 1 µM [22]: 77%; growth at 1 µM [23]: 81%; growth at 1 µM [24]: 72%; growth at 1 µM [25]: 85%; growth at 1 µM [26]: 34%; growth at 1 µM [27]: 65%; GI50 [28]: 2.69 µM; TGI [28]: > 100 µM; CC50 [28]: > 100 µM; growth at 1 µM [29]: 70%; growth at 1 µM [30]: 66% |
